Reference: ChEMBL document CHEMBL3588764, “Fluoro-substituted phenylazocarboxamides: Dopaminergic behavior and N-arylating properties for irreversible binding” (Bioorg Med Chem, 2015)

Columns and labels:
[1] = Displacement of [3H][…] from porcine cerebral cortex 5HT1A receptor; format: tissue-based, Sus scrofa
Method in brief: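 Porcine cerebral cortex homogenates as receptor source; [³H][…] at 0.2–0.33 nM for 5-HT1A. Protein measured by Lowry against bovine serum albumin. Competition curves fitted by non-linear regression, EC50 converted to Ki via Cheng–Prusoff.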

[2] = Displacement of [3H]prazosin from porcine cerebral cortex alpha1 adrenoceptor; format: tissue-based, Sus scrofa
[3] = molecular target: T1, D(4) dopamine receptor (Homo sapiens, UniProt P21917); experiment: Displacement of [3H]spiperone from human dopamine D4.4 receptor expressed in CHO cell membranes
T1 sequence (P21917 whole entry): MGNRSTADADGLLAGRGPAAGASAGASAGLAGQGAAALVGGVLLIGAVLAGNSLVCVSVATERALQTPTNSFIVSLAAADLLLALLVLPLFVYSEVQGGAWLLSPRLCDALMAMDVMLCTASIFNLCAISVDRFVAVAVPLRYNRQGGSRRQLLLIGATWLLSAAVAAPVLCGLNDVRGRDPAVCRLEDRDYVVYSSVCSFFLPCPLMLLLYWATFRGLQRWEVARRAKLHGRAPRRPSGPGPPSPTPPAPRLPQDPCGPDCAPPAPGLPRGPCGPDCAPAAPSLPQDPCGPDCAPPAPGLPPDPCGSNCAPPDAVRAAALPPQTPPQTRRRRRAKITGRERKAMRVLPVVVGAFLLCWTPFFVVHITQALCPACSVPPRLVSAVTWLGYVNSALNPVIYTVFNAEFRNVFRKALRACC
Method in brief: (§1)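 Membranes of CHO cells stably expressing each human receptor; [³H]spiperone final 0.1–0.2 nM (D2long), 0.2 nM (D2short), 0.2–0.4 nM (D3), 0.15–0.35 nM (D4.4), set by K_D. Protein per well 4–6, 1–4, 1–6 and 5–6 µg respectively. EC50 from competition curves by non-linear regression, converted to Ki with Cheng–Prusoff; Ki mean of 3–7 independent experiments in triplicate.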

[4] = molecular target: 5-hydroxytryptamine receptor 2A (Homo sapiens, UniProt P28223); experiment: Displacement of [3H]ketanserin from human 5HT2A receptor expressed in HEK293 cell membranes
Method in brief: (§2)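 Homogenates from HEK 293 cells transiently transfected (calcium phosphate) with the human receptor gene in pcDNA3.1. [³H]SCH23390 at 0.3–0.7 nM (D1) or 0.4–0.5 nM (D5); [³H]ketanserin at 0.3–0.5 nM (5-HT2A). Competition curves fitted by non-linear regression, EC50 converted to Ki via Cheng–Prusoff.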

[5] = molecular target: D(1B) dopamine receptor (Homo sapiens, UniProt P21918); experiment: Displacement of [3H]SCH23390 from human dopamine D5 receptor expressed in HEK293 cell membranes; method in brief: as §2
[6] = organism: Homo sapiens; experiment: Selectivity index, ratio of Ki for human dopamine D2 long receptor to Ki for human dopamine D3 receptor
Method in brief: (§3)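 Ratio of Ki at D2long or D2short to Ki at D3, with both Ki values from [³H]spiperone competition on CHO membranes stably expressing the human receptors.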

[7] = molecular target: D(1A) dopamine receptor (Homo sapiens, UniProt P21728); experiment: Displacement of [3H]SCH23390 from human dopamine D1 receptor expressed in HEK293 cell membranes; method in brief: as §2
[8] = organism: Homo sapiens; experiment: Selectivity index, ratio of Ki for human dopamine D2 short receptor to Ki for human dopamine D3 receptor; method in brief: as §3
[9] = molecular target: T2, D(2) dopamine receptor (Homo sapiens, UniProt P14416); experiment: Displacement of [3H]spiperone from human dopamine D2 long receptor expressed in CHO cell membranes; method in brief: as §1
[10] = molecular target: T3, D(3) dopamine receptor (Homo sapiens, UniProt P35462); experiment: Displacement of [3H]spiperone from human dopamine D3 receptor expressed in CHO cell membranes; method in brief: as §1
[11] = molecular target: T2, D(2) dopamine receptor; experiment: Displacement of [3H]spiperone from human dopamine D2 short receptor expressed in CHO cell membranes; method in brief: as §1
[12] = molecular target: T3, D(3) dopamine receptor; experiment: Activation of wild type human dopamine D3 receptor expressed in HEK293 cells co-expressing GaqG66Di5- incubated for 120 mins by scintillation counting based myo-[3H]inositol phosphate accumulation assay; format: functional, cell-based
[13] = test system: D(3) dopamine receptor (Homo sapiens), P35462 [L89K]; experiment: Activation of human dopamine D3 receptor L89K mutant expressed in HEK293 cells co-expressing GaqG66Di5- incubated for 120 mins by scintillation counting based myo-[3H]inositol phosphate accumulation assay relative to control; format: functional, cell-based
Method in brief: (§4)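 HEK293T cells transiently co-transfected with human D3 (wild type or L89K mutant) plus GαqG66Di5; 24 h later seeded and labelled with myo-[³H]inositol. Next day, compounds in Tris/EDTA/MgCl2/DTT buffer pH 7.4 with 10 mM LiCl for 120 min at 37 °C. Total IP isolated by anion exchange and counted by scintillation; expressed as fold over basal (unstimulated = 1).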

[14] = molecular target: D(3) dopamine receptor (Homo sapiens, UniProt P35462, L89K); experiment: Activation of human dopamine D3 receptor L89K mutant expressed in HEK293 cells co-expressing GaqG66Di5- incubated for 120 mins by scintillation counting based myo-[3H]inositol phosphate accumulation assay; format: functional, cell-based
[15] = molecular target: T3, D(3) dopamine receptor; experiment: Activation of wild type human dopamine D3 receptor expressed in HEK293 cells co-expressing GaqG66Di5- incubated for 120 mins by scintillation counting based myo-[3H]inositol phosphate accumulation assay relative to quinpirole; format: functional, cell-based; method in brief: as §4

Chain of D(1B) dopamine receptor (P21918 whole entry): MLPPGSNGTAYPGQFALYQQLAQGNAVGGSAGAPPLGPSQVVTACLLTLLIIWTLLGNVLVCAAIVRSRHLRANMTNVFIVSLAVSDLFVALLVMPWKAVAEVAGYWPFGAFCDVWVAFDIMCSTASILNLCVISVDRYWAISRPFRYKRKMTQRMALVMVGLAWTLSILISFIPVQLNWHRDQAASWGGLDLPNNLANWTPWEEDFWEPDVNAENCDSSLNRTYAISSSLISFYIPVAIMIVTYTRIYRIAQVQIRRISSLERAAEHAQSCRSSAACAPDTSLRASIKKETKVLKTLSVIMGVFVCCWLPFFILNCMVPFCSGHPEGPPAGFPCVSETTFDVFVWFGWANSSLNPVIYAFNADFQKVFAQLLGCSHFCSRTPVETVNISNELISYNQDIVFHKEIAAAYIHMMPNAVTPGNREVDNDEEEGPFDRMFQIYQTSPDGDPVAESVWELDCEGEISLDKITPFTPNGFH
T3 sequence (P35462 whole entry): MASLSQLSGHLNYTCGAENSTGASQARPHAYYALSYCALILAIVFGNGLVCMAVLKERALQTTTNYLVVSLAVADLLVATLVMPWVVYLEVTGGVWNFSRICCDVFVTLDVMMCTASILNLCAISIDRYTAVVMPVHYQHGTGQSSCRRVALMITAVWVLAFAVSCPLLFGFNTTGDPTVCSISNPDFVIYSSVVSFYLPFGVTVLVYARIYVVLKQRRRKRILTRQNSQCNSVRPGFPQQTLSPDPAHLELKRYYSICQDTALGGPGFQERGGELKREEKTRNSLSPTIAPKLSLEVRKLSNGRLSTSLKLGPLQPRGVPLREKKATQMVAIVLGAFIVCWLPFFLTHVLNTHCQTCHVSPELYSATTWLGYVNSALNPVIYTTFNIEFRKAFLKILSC
T2 sequence (P14416 whole entry): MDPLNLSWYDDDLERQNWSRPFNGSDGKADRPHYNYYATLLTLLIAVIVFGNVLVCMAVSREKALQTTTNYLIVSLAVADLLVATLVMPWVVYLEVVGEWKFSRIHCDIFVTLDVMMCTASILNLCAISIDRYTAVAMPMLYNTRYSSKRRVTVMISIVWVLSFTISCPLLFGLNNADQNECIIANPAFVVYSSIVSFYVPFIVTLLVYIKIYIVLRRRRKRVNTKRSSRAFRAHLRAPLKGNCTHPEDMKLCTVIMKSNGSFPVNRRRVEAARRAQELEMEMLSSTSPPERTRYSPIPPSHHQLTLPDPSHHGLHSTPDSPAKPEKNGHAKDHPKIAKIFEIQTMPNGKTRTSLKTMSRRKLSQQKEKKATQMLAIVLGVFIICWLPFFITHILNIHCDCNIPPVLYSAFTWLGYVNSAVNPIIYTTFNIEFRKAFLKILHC
Chain of D(3) dopamine receptor (Homo sapiens), P35462 [L89K] (P35462 as listed by the source): as the sequence (P35462 whole entry) above, with G9S, L89K counted along it
Chain of D(3) dopamine receptor (Homo sapiens, UniProt P35462, L89K) (P35462 as listed by the source L89K): as the sequence (P35462 whole entry) above, with G9S, L89K counted along it
Chain of D(1A) dopamine receptor (P21728 whole entry): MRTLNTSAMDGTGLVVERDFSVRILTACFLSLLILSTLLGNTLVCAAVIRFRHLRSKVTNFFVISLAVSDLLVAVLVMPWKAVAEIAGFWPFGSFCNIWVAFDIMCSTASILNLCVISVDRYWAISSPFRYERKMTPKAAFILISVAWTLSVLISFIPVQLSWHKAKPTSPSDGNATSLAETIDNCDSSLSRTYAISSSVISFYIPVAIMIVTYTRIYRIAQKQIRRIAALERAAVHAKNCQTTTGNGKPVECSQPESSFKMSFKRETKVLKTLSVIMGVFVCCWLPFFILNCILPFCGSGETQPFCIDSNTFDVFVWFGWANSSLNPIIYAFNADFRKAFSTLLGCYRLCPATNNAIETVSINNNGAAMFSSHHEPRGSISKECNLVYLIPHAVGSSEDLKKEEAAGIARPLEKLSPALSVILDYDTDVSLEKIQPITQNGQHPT
Chain of 5-hydroxytryptamine receptor 2A (P28223 whole entry): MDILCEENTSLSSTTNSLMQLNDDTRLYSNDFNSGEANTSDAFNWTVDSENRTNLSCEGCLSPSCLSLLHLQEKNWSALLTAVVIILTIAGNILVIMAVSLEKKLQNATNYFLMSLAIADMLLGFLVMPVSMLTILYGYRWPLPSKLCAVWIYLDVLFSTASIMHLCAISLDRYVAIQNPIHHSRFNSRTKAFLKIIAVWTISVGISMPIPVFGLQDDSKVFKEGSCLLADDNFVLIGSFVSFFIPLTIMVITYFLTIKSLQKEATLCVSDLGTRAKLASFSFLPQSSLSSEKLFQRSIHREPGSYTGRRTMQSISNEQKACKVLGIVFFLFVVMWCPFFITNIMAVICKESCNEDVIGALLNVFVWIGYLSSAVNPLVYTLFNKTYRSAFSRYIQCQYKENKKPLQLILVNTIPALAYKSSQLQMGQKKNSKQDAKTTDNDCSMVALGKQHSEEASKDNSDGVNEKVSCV

Ki [1] | Ki [2] | Ki [3] | Ki [4] | Ki [5] | Ratio Ki [6] | Ki [7] | Ratio Ki [8] | Ki [9] | Ki [10] | Ki [11] | EC50 [12] | Efficacy [13] | EC50 [14] | Efficacy [15] | Compound
0.0043 µM | 0.058 µM | 0.0014 µM | 0.21 µM | 11 µM | 3.1 | 2.2 µM | 0.93 | 0.043 µM | 0.014 µM | 0.013 µM | – | – | – | – | CCCN(CCNC(=O)/C=C/c1ccc(F)cc1)C1Cc2ccccc2C1
0.0058 µM | 0.17 µM | 0.034 µM | 0.55 µM | 7 µM | 27 | 3.3 µM | 42 | 0.023 µM | 0.00085 µM | 0.036 µM | 0.0026 µM | 81% | 0.068 µM | 84% | CCCN(CCCCNC(=O)/N=N/c1ccc(F)cc1)C1Cc2ccccc2C1
– | – | 0.00099 µM | – | – | 3.6 | – | 2.9 | 0.005 µM | 0.0014 µM | 0.004 µM | – | – | – | – | CCCN(CCNC(=O)/N=N/c1ccc(F)cc1)C1Cc2ccccc2C1
0.005 µM | 0.12 µM | 0.016 µM | 0.089 µM | 2.9 µM | 61 | 1.3 µM | 9.4 | 0.019 µM | 0.00031 µM | 0.0029 µM | – | – | – | – | CCCN(CCCCNC(=O)/C=C/c1ccc(F)cc1)C1Cc2ccccc2C1

More lines, now with the values behind:

Compound | Ki [1] | Ki [2] | Ki [3] | Ki [4] | Ki [5] | Ratio Ki [6] | Ki [7] | Ratio Ki [8] | Ki [9] | Ki [10] | Ki [11] | EC50 [12] | Efficacy [13] | EC50 [14] | Efficacy [15]
CCCN(CCNC(=O)/N=N/c1cc(F)c(F)c(F)c1)C1Cc2ccccc2C1 | 0.0033 µM | 0.9 µM | 0.01 µM | 0.51 µM | 3.8 µM | 1.3 | 2.6 µM | 0.84 | 0.11 µM | 0.087 µM | 0.073 µM | – | – | – | –
CCCN(CCCCNC(=O)/N=N/c1cc(F)c(F)c(F)c1)C1Cc2ccccc2C1 | – | – | 0.04 µM | – | – | 8.2 | – | 2.4 | 0.04 µM | 0.0049 µM | 0.012 µM | 0.011 µM | 101% | 0.114 µM | 90%
CCCN(CCCCNC(=O)/N=N/c1ccc(F)c(F)c1)C1Cc2ccccc2C1 | – | – | 0.031 µM | – | – | 13 | – | 6.5 | 0.025 µM | 0.002 µM | 0.013 µM | 0.0061 µM | 77% | 0.079 µM | 94%
COc1ccccc1N1CCN(CCCCNC(=O)/N=N/c2cc(F)c(F)c(F)c2)CC1 | – | – | 0.047 µM | – | – | 4.7 | – | 6.8 | 0.0066 µM | 0.0014 µM | 0.0095 µM | – | – | – | –
COc1ccccc1N1CCN(CCCCNC(=O)/N=N/c2ccc(F)cc2)CC1 | 0.0033 µM | 0.0052 µM | – | – | – | 13 | – | 11 | – | 0.003 µM | 0.034 µM | – | – | – | –
COc1ccccc1N1CCN(CCCCNC(=O)/N=N/c2ccc(F)c(F)c2)CC1 | – | – | 0.036 µM | – | – | 10 | – | 16 | 0.0075 µM | 0.00072 µM | 0.012 µM | – | – | – | –
CCCN(CCNC(=O)/N=N/c1ccc(F)c(F)c1)C1Cc2ccccc2C1 | – | – | 0.002 µM | – | – | 1.4 | – | 3 | 0.0039 µM | 0.0028 µM | 0.0085 µM | – | – | – | –
